Screening results from PubChem.
TRAIL sens C8: caspase-8 TRAIL sensitization. NB7+C8 cells + TRAIL, ATPlite viability luminescence. inhibition (viability loss, TRAIL sensitization), % at 10 µM. 1% of 360,000 active. AID 624354;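 active = compounds causing at least 50% loss of cell viability in the single-dose screen, relative to plate controls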
HSP90 refold inh: blocks HSP90-mediated luciferase refolding in reticulocyte lysate; 0.91% of 290,000 active; inhibition, % at 5.6 µM; Rabbit reticulocyte lysate, luciferase refolding luminescence, 3 h;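 active = inhibition above the screen-wide mean plus 3 SD, computed separately per campaign, cut at about 16% in these data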;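 also: 0% = DMSO wells and 100% = 60 µM geldanamycin wells; inhibitors lower the luminescence because luciferase stays unfolded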
PPC-1+TRAIL kill: PPC-1 cancer cell killing with TRAIL present. cell killing (% activity), % at 4 µM or 5 µM. 0.41% of 220,000 active. AID 1443. PPC-1 cells + TRAIL, ATPLite viability luminescence;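 active = cell killing above 50% in the first pass at 4 µM, then a duplicate retest at 5 µM averaging 50% or more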;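 also: plate controls were cells with TRAIL plus DMSO for no effect and medium-only wells lacking cells for full effect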
FLuc stim CS: affects firefly luciferase, flagging false hits in luciferase stimulation screens | activation factor at 10 µM | P08659 | AID 1027 | ATPlite luciferase biochemical, luminescence, 10 min; 0 = ATP-free wells, 1 = DMSO control | 200,000 tested, under 10 active;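 active = luciferase activation factor, scaled between plate controls, of at least 2 with compound at 10 µM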
Target sequence (P08659 whole entry, looked up): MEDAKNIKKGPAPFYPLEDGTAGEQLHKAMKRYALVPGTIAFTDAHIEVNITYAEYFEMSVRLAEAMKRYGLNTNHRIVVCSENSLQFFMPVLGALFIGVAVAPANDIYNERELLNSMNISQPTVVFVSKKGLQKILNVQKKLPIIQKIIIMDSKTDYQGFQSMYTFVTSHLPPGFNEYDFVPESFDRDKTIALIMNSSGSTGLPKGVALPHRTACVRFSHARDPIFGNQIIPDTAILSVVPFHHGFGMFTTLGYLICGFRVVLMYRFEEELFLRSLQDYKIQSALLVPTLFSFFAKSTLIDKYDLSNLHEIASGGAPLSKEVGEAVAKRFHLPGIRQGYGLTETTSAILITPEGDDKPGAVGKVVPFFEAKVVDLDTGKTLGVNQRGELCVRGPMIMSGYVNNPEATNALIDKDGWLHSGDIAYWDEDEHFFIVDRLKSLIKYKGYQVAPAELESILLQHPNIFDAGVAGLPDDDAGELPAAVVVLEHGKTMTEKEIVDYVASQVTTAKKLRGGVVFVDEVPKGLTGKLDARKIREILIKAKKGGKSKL
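Assay system: Luciferase/luciferin reagent mix; Medium: PBS as buffer for the ATP substrate; Dosing: test compounds dosed from 2 mM stocks in 100% DMSO; Times: 10 min, room temperature; Signal: luminescence from luciferase reaction; Read-out: luciferase activation; Controls: No-ATP low control, compound-free enzyme-plus-ATP high control.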
FLuc inhib CS: inhibits firefly luciferase, flagging false hits in luciferase inhibition screens; 1.5% of 200,000 active; inhibition, % at 10 µM; ATPLite firefly luciferase biochemical luminescence, 10 min; P08659;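 active = inhibition above about 50% when tested at 10 µM, limit read from the data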
HSP90 inh confirm: confirmation of HSP90 inhibitors; shares compounds with HSP90 refold inh; rabbit reticulocyte lysate, luciferase refolding luminescence, 3 h; inhibition, % at 5.9 µM; 64% of 2,300 active; AID 1846; in the data active = inhibition above about 18%;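 also: 0% = vehicle wells and 100% = reference inhibitor wells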
FLuc counter: counter-screen for HSP90 inhibitors: inhibitors of firefly luciferase; shares compounds with HSP90 refold inh; purified native firefly luciferase, luminescence; inhibition, % at 5.9 µM; 48% of 2,300 active; AID 1847;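 active = inhibition above the mean inhibition of all tested sample wells plus 3 SD, cut at about 10% in these data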;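 also: 0% = DMSO with luciferase and 100% = wells lacking luciferase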
* hit, by the source's call; x = not tested or not shown. Compounds with a hit are over-represented: about 2% of the library has one in this group of screens.

SMILES | TRAIL sens C8 | HSP90 refold inh | PPC-1+TRAIL kill | FLuc stim CS | FLuc inhib CS | HSP90 inh confirm | FLuc counter
CCOc1cc(/C=N/Nc2nncc(-c3ccccc3)n2)ccc1O | -1.6 | 1.4 | -4.0 | 0.9 | 8.2 | x | x
CCC(=O)N(C)/C=C1\Sc2ccccc2C1=O | -11.5 | 26.1* | 24.8 | 0.8 | 21.5 | -9.9 | -25.1
CC[C@@H]1Cc2[nH][nH]c(=O)c2[C@H](c2ccc(Cl)cc2)O1 | -4.6 | x | x | x | x | x | x
FC(F)(F)c1ccc(Oc2ccc3cc(Br)ccc3c2)nc1 | -2.8 | 0.7 | -15.0 | 1 | 0.4 | x | x
O=C(Oc1ccc2ccccc2c1Br)N1CCCCCC1 | 34.1 | 21.7* | 33.3 | 0.5 | 46.7 | 42.9* | 26.2*
COc1ccc(NC(=O)c2ccc([N+](=O)[O-])cc2[N+](=O)[O-])c(OC)c1 | -4.4 | -3.6 | -5.3 | 1 | 0.0 | x | x
CCOc1ccc(OCc2ccc(C(=O)N3CCCCC3)o2)cc1 | -4.1 | 23.4* | x | x | x | 13.0 | -25.6
COc1ccc(/C(N)=N/OC(=O)CCC2CCCC2)cc1OC | -1.6 | 0.4 | x | x | x | x | x
Cc1ccc(OCc2nnnn2-c2ccccc2)cc1 | -1.9 | 75.2* | -0.9 | 1.1 | -8.4 | 0.8 | -1.6
CCOC(=O)c1ccc2c(c1)n(CC)c(/C=C/N(C)c1ccccc1)[n+]2CC | 38.4 | -4.5 | 19.5 | 1.1 | -5.1 | x | x
CN(C)CCCNC(=S)N(CCO)Cc1cc2cc3c(cc2[nH]c1=O)OCO3 | -22.8 | 7.0 | x | x | x | x | x
O=C(N/N=C/c1c[nH]c2ccccc12)c1cccc(Cl)c1 | 7.6 | -2.5 | x | x | x | x | x
Cc1ccc2nc(-c3ccccc3N)[nH]c2c1 | 33.1 | 21.5* | 46.8 | 0.2 | 80.1* | 38.6* | 33.2*
CCOC(=O)Nc1cc(C(=O)OCC)c(C)nc1C | -7.4 | 27.1* | 8.1 | 1 | -0.5 | 3.0 | -3.1
COc1ccc(C(=O)COC(=O)CN2C(=O)c3ccccc3C2=O)c(OC)c1 | -0.2 | -3.0 | x | x | x | x | x
Cc1cc(C(=O)CSc2nnnn2C)c(C)n1Cc1ccco1 | 8.5 | 2.9 | 11.8 | x | x | x | x
CCOc1ccccc1OCCCC(=O)N(CC)CC(=O)Nc1c(F)cccc1F | 9.5 | x | x | x | x | x | x
Cc1onc(-c2ccccc2)c1C(=O)c1ccccc1 | -5.4 | 0.0 | -7.4 | x | x | x | x
O=C(Nc1nnc(-c2ccc(Cl)cc2)o1)C1CCCCC1 | 1.2 | x | 3.5 | x | x | x | x
COc1cc(-c2nc(-c3ccccn3)no2)cc(OC)c1OC | -8.7 | -0.1 | 11.7 | 0.9 | 6.4 | x | x
CCN1CCN(Cc2ccc(NC(=O)Nc3ccccc3)cc2)CC1 | 36.2 | 20.1* | 36.3 | 0.4 | 64.2* | 28.6* | 8.8
Cc1ccc(NC(=O)COC(=O)CNC(=O)C2CCCCC2)cc1S(=O)(=O)N(C)C | -5.9 | x | x | x | x | x | x
COc1ccc(-c2cc(=O)[nH][nH]2)cc1OC | 7.8 | 34.0* | 14.4 | 1.1 | -7.3 | 1.1 | -0.9
Cc1ccccc1CNC(=O)c1csc([C@H]2C[C@H](O)[C@@H](CO)O2)n1 | -2.2 | x | x | x | x | x | x
COc1ccc(-c2noc([C@@H]3O[C@H](CO)[C@H](O)[C@H](O)[C@H]3O)n2)cc1OC | -12.6 | x | x | x | x | x | x
SMILES | TRAIL sens C8 | HSP90 refold inh | PPC-1+TRAIL kill | FLuc stim CS | FLuc inhib CS | HSP90 inh confirm | FLuc counter
CC(C)(C)c1ccc(/C=C2\SC(=O)N(CCNC(=O)c3cccc(S(=O)(=O)N4CCOCC4)c3)C2=O)cc1 | 57.6* | 20.7* | 15.1 | 0.3 | 68.7* | 74.4* | 70.2*
CCOc1ccc(OCc2cccc(C(=O)N/N=C/c3cccnc3)c2)cc1 | 44.6 | 31.1* | 41.2 | 0.5 | 46.7 | 23.2* | -4.0
O=C(CN1CCN(c2ccccc2)CC1)N1N=CCC1c1ccccc1 (stereo unspecified) | -6.4 | 38.8* | 10.0 | 1 | -2.5 | -8.8 | -9.3
C=C1CC[C@H](O)C/C1=C/C=C1\CCC[C@]2(C)[C@@H]([C@H](C)/C=C/[C@H](C)C(C)C)CC[C@@H]12 | -7.4 | x | x | x | x | x | x
CCOc1ccc(S(=O)(=O)N2CCCCC2)cc1NC(=O)Cc1cc(OC)c(OC)c(OC)c1 | -20.4 | x | x | x | x | x | x
CCOCCCNC(=O)c1ccc(NC(=O)C2CCCO2)cc1 (stereo unspecified) | -3.1 | 29.9* | x | x | x | 2.7 | -0.5
Cc1cc(/C=N/Nc2nc(N)ncc2[N+](=O)[O-])c(C)n1-c1cccc(C(F)(F)F)c1 | x | 33.8* | 0.6 | x | x | 28.5* | 16.3*
Cc1cc2ncc(-c3ncc(C(F)(F)F)cc3Cl)cn2n1 | 57.7* | 17.5* | 36.2 | 0.3 | 73.4* | 67.5* | 54.6*
COc1ccc(OC)c(CN2C(=O)CN(S(C)(=O)=O)CC2(C)C(=O)NC(C)C)c1 (stereo unspecified) | -3.0 | x | x | x | x | x | x
CC(C)(C)c1ccc(C(=O)O/N=C(\N)c2ccccn2)cc1 | 97.5* | 73.3* | x | x | x | 64.5* | 82.8*
Cc1ccc(OCC(=O)N/N=C\c2ccncc2)c(C)c1 | 2.4 | 2.4 | 7.6 | 1 | -2.8 | x | x
CCC1CCCCN1C(=O)CCCOc1ccccc1 (stereo unspecified) | 7.9 | 37.1* | 5.0 | 1 | -0.1 | 38.6* | 23.5*
CC(=O)N1CC(=O)N(c2ccccc2)C1=O | -48.8 | -6.9 | x | x | x | x | x
Nc1nnc(-c2ccccc2[N+](=O)[O-])o1 | -5.0 | 30.1* | 24.4 | 1 | -3.7 | -1.5 | -9.0
NNC(=O)c1cccc(COc2ccc(Br)cc2)c1 | 22.7 | 59.6* | 12.4 | 0.8 | 17.0 | 49.0* | 16.6*
CCOc1ccc(OCc2ccc(C(=O)Nc3cccnc3)o2)cc1 | -7.0 | 27.9* | 14.9 | 0.9 | 5.2 | 31.6* | -22.5
COc1ccc(C(=O)Nc2cnc(NC(=O)c3cccs3)cc2C)cc1 | 6.8 | 4.2 | x | x | x | x | x
CCOc1cccc(C(=O)Nc2ccc3c(c2)OCCO3)c1 | 59.2* | 19.4* | x | x | x | 45.4* | 27.1*
COc1ccc2[nH]c(-c3ccc(C)cc3)cc(=O)c2c1 | 84.5* | 25.2* | 72.7* | 0.1 | 93.4* | 55.8* | 32.6*
Cc1nnc(N/N=C/c2cc([N+](=O)[O-])c(N3CCC(C)CC3)cc2N2CCC(C)CC2)n1N | -3.3 | 75.6* | 31.0 | 1 | -2.8 | -9.2 | -8.7
COc1ccccc1Nc1nc(-c2sc(NC(=O)c3ccc([N+](=O)[O-])cc3)nc2C)cs1 | x | 72.2* | 22.6 | 0.9 | 5.0 | 22.6* | -5.3
Nn1cnnc1N/N=C/c1ccc(Cl)c([N+](=O)[O-])c1 | -4.3 | 46.3* | 18.0 | 1 | -3.7 | -3.3 | -6.1
CCCCCCC(=O)Nc1nc(C)c(-c2csc(Nc3cc(Cl)ccc3C)n2)s1 | 6.9 | 4.9 | 8.1 | 1 | -4.8 | x | x
CN(c1ccc(F)cc1)S(=O)(=O)c1ccc(Cl)c(C(=O)NCc2ccco2)c1 | -11.8 | x | x | x | x | x | x
COc1ccc(NC(=O)CSc2nnc(-c3cccnc3)s2)cc1 | -5.4 | 2.1 | x | x | x | x | x
O=[N+]([O-])c1ccc(NC2CCCC2)cc1 | 5.3 | 20.0* | 24.5 | 1 | -2.7 | -7.2 | -12.3
